In brackets after ≈: the same amount, converted by molar mass.
Tests used:
Enterococcus faecalis = test: Antibacterial activity against Enterococcus faecalis; type: functional
Outline: (§1)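 MICs for baseline pathogens isolated from patients with complicated skin and skin-structure infections. Isolates went to a central laboratory for identification and susceptibility testing by CLSI broth dilution in fresh media.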

Enterococcus faecium = test: Antibacterial activity against Enterococcus faecium; type: functional; outline: as §1
Streptococcus anginosus = test: Antibacterial activity against Streptococcus anginosus; type: functional; outline: as §1
Klebsiella pneumoniae = test: Antibacterial activity against Klebsiella pneumoniae; type: functional
Outline: (§2)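 Baseline isolates from cSSSI patients in three pooled tigecycline trials (one phase 2, two phase 3) were identified and susceptibility-tested at a central laboratory. MICs were determined by broth dilution in fresh media following Clinical and Laboratory Standards Institute guidelines.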

Streptococcus agalactiae = test: Antibacterial activity against Streptococcus agalactiae; type: functional; outline: as §1
Proteus mirabilis = test: Antibacterial activity against Proteus mirabilis; type: functional; outline: as §1
Staphylococcus aureus = test: Antibacterial activity against Staphylococcus aureus; type: functional; outline: as §2
[1] = AUC (24 hrs)/MIC in patient with baseline skin pathogens at 100 mg loading dose followed by 50 mg every 12 hrs; type: ADME, cell-free; conditions: human, plasma
Outline: (§3)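 Per-patient ratio of model-derived steady-state AUC24 to the MIC of the baseline pathogen. The AUC24 came from population PK analysis of serum LC-MS/MS levels sampled predose and at 1, 3 and 6 h. MICs were set centrally by CLSI broth dilution in fresh media on isolates taken at baseline, with i.v. dosing over 7 to 14 days.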

Citrobacter freundii = test: Antibacterial activity against Citrobacter freundii; type: functional; outline: as §1
[2] = tested on: Acinetobacter calcoaceticus; test: Antibacterial activity against Acinetobacter calcoaceticus; type: functional; outline: as §1
[3] = AUC (24 hrs)/MIC in patient with baseline skin pathogens at 50 mg loading dose followed by 25 mg every 12 hrs; type: ADME, cell-free; conditions: human, plasma; outline: as §3
Enterobacter cloacae = test: Antibacterial activity against Enterobacter cloacae; type: functional; outline: as §2
Acinetobacter baumannii = test: Antibacterial activity against Acinetobacter baumannii; type: functional; outline: as §2
[4] = tested on: Streptococcus dysgalactiae; test: Antibacterial activity against Streptococcus dysgalactiae; type: functional; outline: as §1
Pseudomonas aeruginosa = test: Antibacterial activity against Pseudomonas aeruginosa; type: functional; outline: as §2
[5] = tested on: Streptococcus constellatus; test: Antibacterial activity against Streptococcus constellatus; type: functional; outline: as §1
Streptococcus pyogenes = test: Antibacterial activity against Streptococcus pyogenes; type: functional; outline: as §1
Klebsiella oxytoca = test: Antibacterial activity against Klebsiella oxytoca; type: functional; outline: as §1
Escherichia coli = test: Antibacterial activity against Escherichia coli; type: functional; outline: as §2
[6] = AUC at 24 hrs steady state in patient with complicated skin and skin structure infection at 50 mg loading dose followed by 25 mg every 12 hrs; type: ADME, organism-based; parameters: time < 24 hr, dose 50 mg; conditions: human, plasma
Outline: (§4)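 Tigecycline given i.v. for 7 to 14 days. Levels were measured by validated LC-MS/MS (LLOQ 10 ng/ml). Steady-state AUC24 was derived from a population PK model in evaluable patients pooled from three trials.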

[7] = tested on: Streptococcus dysgalactiae subsp. equisimilis; test: Antibacterial activity against Streptococcus equisimilis; type: functional; outline: as §1
[8] = AUC at 24 hrs steady state in patient with complicated skin and skin structure infection at 100 mg loading dose followed by 50 mg every 12 hrs; type: ADME, organism-based; parameters: dose 100 mg, time < 24 hr; conditions: human, plasma; outline: as §4
[9] = tested on: Acinetobacter haemolyticus; test: Antibacterial activity against Acinetobacter haemolyticus; type: functional; outline: as §1
Citrobacter koseri = test: Antibacterial activity against Citrobacter koseri; type: functional; outline: as §1
Serratia marcescens = test: Antibacterial activity against Serratia marcescens; type: functional; outline: as §1
[10] = tested on: Streptococcus intermedius; test: Antibacterial activity against Streptococcus intermedius; type: functional; outline: as §1

Question: With CN(C)c1cc(NC(=O)CNC(C)(C)C)c(O)c2c1C[C@H]1C[C@H]3[C@H](N(C)C)C(O)=C(C(N)=O)C(=O)[C@@]3(O)C(O)=C1C2=O [TIGECYCLINE] as the compound, how does the MIC (Enterococcus faecalis) read?
Answer: 0.12 µg/mL (≈ 0.205 µM)

Question: And the MIC (Enterococcus faecium)?
Answer: 0.06 µg/mL (≈ 0.102 µM)

Question: And the MIC (Streptococcus anginosus)?
Answer: 0.06 µg/mL (≈ 0.102 µM)

Question: What about the MIC (Klebsiella pneumoniae) of the same compound?
Answer: 0.5 µg/mL (≈ 0.854 µM)

Question: And the MIC (Streptococcus agalactiae)?
Answer: 0.06 µg/mL (≈ 0.102 µM)

Question: What about the MIC (Proteus mirabilis) of the same compound?
Answer: 2 µg/mL (≈ 3.41 µM)

Question: And the MIC (Staphylococcus aureus)?
Answer: 0.06 µg/mL (≈ 0.102 µM)

Question: And the RatioAUC/MIC [1]?
Answer: 32.5

Question: And the MIC (Citrobacter freundii)?
Answer: 0.5 µg/mL (≈ 0.854 µM)

Question: What about the MIC [2] of the same compound?
Answer: 0.25 µg/mL (≈ 0.427 µM)

Question: And the RatioAUC/MIC [3]?
Answer: 13.3

Question: What about the MIC (Enterobacter cloacae) of the same compound?
Answer: 1 µg/mL (≈ 1.71 µM)

Question: And the MIC (Acinetobacter baumannii)?
Answer: 0.25 µg/mL (≈ 0.427 µM)

Question: And the MIC [4]?
Answer: 0.12 µg/mL (≈ 0.205 µM)

Question: What about the MIC (Pseudomonas aeruginosa) of the same compound?
Answer: 8 µg/mL (≈ 13.7 µM)

Question: What about the MIC [5] of the same compound?
Answer: 0.12 µg/mL (≈ 0.205 µM)

Question: What about the MIC (Streptococcus pyogenes) of the same compound?
Answer: 0.06 µg/mL (≈ 0.102 µM)

Question: What about the MIC (Klebsiella oxytoca) of the same compound?
Answer: 0.5 µg/mL (≈ 0.854 µM)

Question: What about the MIC (Escherichia coli) of the same compound?
Answer: 0.25 µg/mL (≈ 0.427 µM)

Question: And the AUC at 24 h [6]?
Answer: 2660 ng·h/mL

Question: What about the MIC [7] of the same compound?
Answer: 0.06 µg/mL (≈ 0.102 µM)

Question: What about the AUC at 24 h [8] of the same compound?
Answer: 5390 ng·h/mL

Question: And the MIC [9]?
Answer: 0.5 µg/mL (≈ 0.854 µM)

Question: What about the MIC (Citrobacter koseri) of the same compound?
Answer: 0.5 µg/mL (≈ 0.854 µM)

Question: And the MIC (Serratia marcescens)?
Answer: 1 µg/mL (≈ 1.71 µM)

Question: What about the MIC [10] of the same compound?
Answer: 0.06 µg/mL (≈ 0.102 µM)

Source: ChEMBL document CHEMBL1145493, “Exposure-response analyses of tigecycline efficacy in patients with complicated skin and skin-structure infections” (Antimicrob Agents Chemother, 2007)
